The list is not random: actives were taken first. Their share in the collection is about 3.3%.
mABHD4 FP: inhibits mouse alpha/beta hydrolase domain 4 | inhibition, % at 8.92 µM | Q8VD66 | purified mABHD4, FP-Rh probe fluorescence polarization | 370,000 compounds, 0.54% hits;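 active = inhibition exceeding the mean over every tested compound plus 3 SD, cut at about 30% in these data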
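Material: mouse ABHD4 enzyme, wild type; Benchmarks: S159A mutant high control, sample median low control; Buffer or medium: HEPES pH 7.0, NaCl, Pluronic buffer; Signal: fluorescence polarization; Read-out: percent inhibition of probe binding, normalized to plate controls; Timing: pre-incubation 45 min, probe exposure 60 min, at 25 °C; Dosing: 8.92 µM, single dose.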
HTRA1 inh: HTRA1 (human) protease inhibition; Q92743; recombinant HTRA1, FP-rhodamine activity-based probe, fluorescence polarization; inhibition, % at 5.96 µM; 340,000 compounds, 0.5% hits; AID 504803; in the data active = inhibition above about 36%
rCAG binder: binds r(CAG) RNA repeats; r(CAG) RNA repeat, TO-PRO-1 dye displacement fluorescence; inhibition, % at 3 µM; 370,000 compounds, 1.3% hits;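 active = inhibition above the plate cutoff, the mean of all test compounds on that plate plus 3 SD, cut at about 35% in these data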;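 also: higher means more dye released from RNA so lower well fluorescence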
SIAE primary: inhibitors of human sialic acid acetylesterase SIAE. SIAE FP-Rh probe binding, fluorescence polarization. 370,000 compounds, 0.69% hits. inhibition, % at 9.66 µM;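 active = inhibition above a cutoff: mean of compounds within the control limits plus 3 SD of those, cut at about 17% in these data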
PRMT1 FP inh: inhibitors of human PRMT1 | recombinant PRMT1, activity-based probe fluorescence polarization | inhibition, % at 2.79 µM | 370,000 compounds, 1.3% hits;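 active = inhibition above about 21% made by adding two undisclosed values, limit read from the data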
Target sequence (Q99873 whole entry, looked up): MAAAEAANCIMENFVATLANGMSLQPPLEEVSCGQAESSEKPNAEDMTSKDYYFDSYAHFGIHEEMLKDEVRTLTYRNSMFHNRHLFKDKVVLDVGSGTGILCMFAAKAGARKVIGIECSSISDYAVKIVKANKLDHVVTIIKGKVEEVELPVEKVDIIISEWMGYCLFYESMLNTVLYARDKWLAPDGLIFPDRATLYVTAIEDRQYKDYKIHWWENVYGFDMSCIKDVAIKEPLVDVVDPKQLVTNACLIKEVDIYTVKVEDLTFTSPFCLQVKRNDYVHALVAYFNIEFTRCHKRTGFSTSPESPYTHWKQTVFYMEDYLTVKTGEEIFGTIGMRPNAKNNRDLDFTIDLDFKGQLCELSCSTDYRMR
PRMT1 confirm: confirmation of human PRMT1 inhibitors; 3,300 compounds, 42% hits; shares compounds with PRMT1 FP inh; recombinant His-PRMT1, activity-based probe fluorescence polarization; AID 687036; inhibition, % at 2.79 µM;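 active = mean inhibition across replicates above the hit cutoff derived for the earlier primary screen, cut at about 22% in these data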
Numbers stand for hits; i = inactive; nt = not tested or not shown.

SMILES	mABHD4 FP	HTRA1 inh	rCAG binder	SIAE primary	PRMT1 FP inh	PRMT1 confirm
CCOC(=O)N1CCN(c2ncnc3c2[nH]c2ccc(OC)cc23)CC1	i	i	i	i	i	nt
Oc1c(/C=N/c2ccccn2)sc2ccccc12	i	i	i	i	25	i
O=C(C1CCN(C2CC(=O)N(Cc3ccccc3)C2=O)CC1)N1CCCCCC1 (stereo not drawn)	i	i	i	i	57	i
O=C(NN1C(=O)C2C3C=CC(C4CC34)C2C1=O)c1cccc(Cl)c1 (stereo not drawn)	i	i	i	i	i	nt
CSc1nc(=S)cc(C)[nH]1	i	i	i	i	83	89
COc1ccc(NC(=O)CSc2nnc(-c3cccnc3)o2)c(OC)c1	i	i	i	i	28	36
COC(=O)[C@]12C[C@H](CC(=O)NCc3cccc4ccccc34)C(=O)N(Cc3ccc(Cl)cc3Cl)C1=C[C@H](COCc1ccccc1)O[C@@H]2C	i	nt	i	i	68.4	i
COc1cccc(NC(=O)CSc2nc3c(sc4ccccc43)c(=O)n2CCN(C)C)c1	i	i	i	i	67.9	67.9
Cc1cccc(NCCC(=O)c2ccc([N+](=O)[O-])cc2)c1C	i	i	i	i	49.9	65.7
CN1/C(=C/C(=O)c2ccc(Cl)cc2)Sc2cc3c(cc21)OCO3	i	i	i	i	33	i
O=C(C(=O)N1CCN(S(=O)(=O)c2ccc(OC(F)(F)F)cc2)CC1)c1cccc(C(F)(F)F)c1	i	nt	i	i	i	nt
CC1(C(=O)CSc2nc3ccccc3[nH]2)CCC(=O)O1 (stereo not drawn)	i	i	i	i	60.3	40.6
Cc1ccc(S(=O)(=O)Nc2c(C)nc3nc[nH]n3c2=O)c(C)c1	i	i	i	i	i	nt
Cc1ccc(S(=O)(=O)c2c(N)n(Cc3ccco3)c3nc4ccccc4nc23)cc1C	i	i	i	i	27.6	i
Cc1ccc(S(=O)(=O)NNc2nc3ccccc3nc2C(F)(F)F)cc1	i	i	i	i	81	i
C[C@H]1[C@@H](c2ccccc2)Oc2ccc(Cl)cc2S(=O)(=O)N1Cc1ccc(Cl)cc1	i	nt	i	i	i	nt
Cn1nnnc1Sc1ncnc2scc(-c3ccc[nH]3)c12	i	i	i	i	30.9	i
COC(=O)Nc1ccc(SCC(=O)c2ccc(Cl)cc2)cc1	i	i	i	i	69	55
CC(=O)C1=C(S(=O)(=O)c2ccc(C)cc2)CS(=O)(=O)C1	i	i	i	i	76	89
CC#CC(=O)N1CCC(Oc2cccc(C(=O)NCc3ccccn3)c2)CC1	i	i	i	i	74	i
Cc1ccc(NC(=O)CNCc2ccccc2OCC(=O)Nc2ccc(I)cc2)cc1	i	nt	i	i	i	nt
Cn1c(N)c(C(=O)CSc2nc3ccccc3[nH]2)c(=O)n(C)c1=O	i	i	i	i	27.9	i
CN1CCN(C(=O)c2sc(=S)n(-c3ccccc3)c2N)CC1	i	i	i	i	76.5	78.7
CCNC(=S)Nc1cc(-c2ccc(Cl)cc2)[nH]n1	i	i	i	i	44	29
COC1=C[C@H](C(=O)NC2CCN(Cc3ccccc3)CC2)[C@@]2(C)Cc3ccccc3[C@H]2CC1=O	i	nt	i	i	i	nt
SMILES	mABHD4 FP	HTRA1 inh	rCAG binder	SIAE primary	PRMT1 FP inh	PRMT1 confirm
C[C@@H]1OCN(C)[C@H]2C[C@H]3c4[nH]c5cccc(-c6ccccc6)c5c4CCN3C[C@@H]12	i	nt	i	i	i	nt
Cc1ccc(CNC(=O)C2CCN(S(=O)(=O)c3cccs3)CC2)o1	i	i	i	i	29	i
O=S(=O)(CCSc1ccccn1)c1nc2ccccc2s1	i	i	i	i	26	i
O=C(NCc1ccncc1)C(=O)Nc1ccc2c(c1)OCO2	i	i	i	i	i	nt
CC(=O)NC(c1cc(F)c2cccnc2c1O)C1CC1 (stereo not drawn)	i	i	i	i	i	nt
Cc1ccc(O)c(NC(=S)NC(=O)/C=C/c2ccco2)c1	i	i	i	i	i	nt
Cc1ccccc1-c1nc2ccccc2c(=O)n1/N=C/c1ccccc1[N+](=O)[O-]	i	i	i	i	31	i
CC(=O)Oc1cccc(N2C(=O)C3C4C=CC(C4=C(C)C)C3C2=O)c1 (stereo not drawn)	i	i	i	i	64	i
Cc1ccc(CCC(=O)Nc2ccc(Br)cc2)o1	i	i	i	i	i	nt
CC(C)CC(C(=O)Nc1cccc(O)c1)N1C(=O)c2ccccc2C1=O (stereo not drawn)	i	i	i	i	i	nt
CC1CCC(=NNC(=O)c2ccccc2-n2cccc2)CC1 (stereo not drawn)	i	i	i	i	i	nt
C=CCn1c(SCC(=O)Nc2ccc(Br)cc2)nc(O)c(CC)c1=O	i	i	i	i	53	i
CN1CCN(C(=S)c2ccc(N(C)C)cc2)CC1	i	i	i	i	43	43
Cc1ccc(-c2nn(-c3ccccc3)cc2/C=C/C(=O)O)o1	i	i	i	i	30.6	i
CC1C(=O)N(Cc2cn(CC3CCCCC3)nn2)CCS(=O)(=O)N1Cc1ccc(-c2ccccc2)cc1 (stereo not drawn)	i	i	i	i	i	nt
O=C(Nc1cccc(F)c1)C1CCCN(S(=O)(=O)c2cccc3cccnc23)C1 (stereo not drawn)	i	i	i	i	i	nt
CCCC(=O)Nc1nnc(S(=O)(=O)N(C)Cc2ccco2)s1	nt	i	nt	nt	nt	nt
COc1ccc(NC(=O)n2ncc3c(C)cccc32)cc1	i	i	i	i	i	nt
COCCCN1C(=O)[C@H](CC(=O)N2CCCC2)[C@]2(C(=O)OC)CCCCC=C12	i	nt	i	i	i	nt
COc1ccc(OC)c(NC(=O)CCNC(=O)c2ccco2)c1	i	i	i	i	i	nt
CCN1CCSc2ccc(C(=O)NCc3ccccc3F)cc21	i	i	i	i	52	i
COc1cc(NC(=O)C2CCCN(S(=O)(=O)c3ccccc3[N+](=O)[O-])C2)cc(OC)c1 (stereo not drawn)	i	nt	i	i	i	nt
COC(=O)[C@@]1(Cc2ccc(OC)cc2)[C@H]2c3cc(C(=O)N4CCCC4)n(Cc4ccc(C)o4)c3C[C@H]2CN1C(=O)c1ccccc1	i	nt	i	i	39	i
Cc1ccc(N2C(=O)CS(=O)C(c3ccccc3)C2=O)cc1C (stereo not drawn)	i	i	i	i	90.4	89.9
COc1ccc(C=Nn2c(-c3ccc(F)cc3)n[nH]c2=S)c(OC)c1OC	i	nt	i	i	30	i
C=CCNC(=O)C1CC(=O)N(c2ccc(OCC(=O)Nc3ccc(C)cc3)cc2)C1 (stereo not drawn)	i	i	i	i	i	nt
CCOC(=O)c1cc(OC(=O)c2ccccc2)n(-c2ccccc2)n1	i	i	i	i	i	nt
